The sample as a whole holds a higher share of hits than the screen did.
S1P4 antag: human S1P4 receptor antagonism | S1P4-expressing cells, antagonist mode, reporter read-out | inhibition, % at 4.98 µM | O95977 | hit rate 0.26% among 220,000 | AID 1510; in the data active = inhibition above about 29%
S1P3 antagonist: S1P3 (human) receptor antagonism; CHO S1P3 NFAT-BLA reporter, FRET fluorescence, antagonist mode; AID 485; Q99500; hit rate 0.27% among 170,000; inhibition, % at 4.98 µM;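 active = inhibition above the plate cutoff, the mean inhibition of test wells on that plate plus 3 SD, cut at about 28% in these data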;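 also: cells challenged with S1P at its EC80 of 0.8 µM; blue over green emission ratio from cleaved BLA substrate after 4 h stimulation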
S1P4 agonist: human S1P4 receptor agonism | O95977 | S1P4-expressing cell line, agonist reporter assay | activation, % at 4.98 µM | hit rate 0.35% among 220,000; in the data active = activation above about 11%
Lmaj promast: reduces viability of Leishmania major promastigotes; resazurin fluorescence viability; inhibition, % at 10 µM; hit rate 9% among 200,000; AID 1063; in the data active = inhibition above about 50%;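 also: promastigotes grown with compound for 44 hours at 28 °C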
MDM2 E3 inh: inhibitors of human Mdm2 E3 ubiquitin ligase. Q00987. cell-based MDM2 ubiquitination luciferase reporter, 2 h; 0 = plate control, 100 = twice control, blank-subtracted. signal enhancement, % at 5 µM. hit rate 0.11% among 210,000. AID 1230;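 active = signal enhancement of 30% or more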;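 also: luminescence tracks abundance of the self-degrading MDM2-luciferase fusion protein; higher signal means inhibition of MDM2 E3 ligase activity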
Target sequence (Q00987 whole entry, looked up, the tested form may be a part): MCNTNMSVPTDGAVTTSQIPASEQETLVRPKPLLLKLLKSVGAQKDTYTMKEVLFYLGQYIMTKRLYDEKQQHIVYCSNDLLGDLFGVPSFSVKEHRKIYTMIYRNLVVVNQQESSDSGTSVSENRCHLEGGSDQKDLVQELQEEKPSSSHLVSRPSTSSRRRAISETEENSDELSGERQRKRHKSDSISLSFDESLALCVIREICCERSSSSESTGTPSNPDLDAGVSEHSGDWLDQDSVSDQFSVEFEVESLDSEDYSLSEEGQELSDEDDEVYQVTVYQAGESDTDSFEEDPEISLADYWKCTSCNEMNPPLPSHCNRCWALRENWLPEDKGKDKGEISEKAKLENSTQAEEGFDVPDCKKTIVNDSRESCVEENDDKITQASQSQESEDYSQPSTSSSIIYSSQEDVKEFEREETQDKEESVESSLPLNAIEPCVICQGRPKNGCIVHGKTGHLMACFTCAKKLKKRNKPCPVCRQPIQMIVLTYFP
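Test system: stable mammalian line carrying autodegrading MDM2–luciferase fusion reporter; quantity: 2000 cells in each well; times: 4 h cell settling then 2 h compound exposure, 37 °C; detection: luminescence with SteadyLite reagent, 15 min at room temperature; evaluation: percent signal gain over controls, blank-subtracted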
Hits are given with their value; 0 = inactive; - = not tested or not shown.

SMILES	S1P4 antag	S1P3 antagonist	S1P4 agonist	Lmaj promast	MDM2 E3 inh
COc1ccc(-n2nc([N+](=O)[O-])c(=NCc3ccco3)n2O)cc1	0	0	0	0	0
COc1ccc(C2(CNS(=O)(=O)c3ccccc3)CCOCC2)cc1	0	0	0	0	0
Cc1cccc(C)c1NC(=S)N(Cc1ccccc1)Cc1cccnc1	0	0	0	89	0
O=C(CNCc1cccs1)Nc1ccc(N2CCCCCC2)cc1	0	0	0	51	0
CCNC(=O)/C(=C\C=C\c1ccccc1)NC(=O)c1ccc(Br)o1	0	0	0	0	0
CCOC(=O)N1CCN(C(=O)C2CCN(S(=O)(=O)c3cc(Cl)ccc3Cl)CC2)CC1	0	0	0	99	0
CC/C(O)=C1\C(=O)CC(c2ccccc2)CC1=NCCC(=O)O (configuration not stated)	0	0	0	0	0
Clc1ccc(Sc2ccc(/C=N/n3cnnc3)o2)cc1	0	-	0	66.0	0
N=C1SCC(=O)N1c1ncc(Cc2cccc(Cl)c2)s1	0	0	0	0	0
COc1ccccc1NC(=O)Nc1cc(NC(=O)Nc2ccccc2OC)c(C)nc1C	0	0	0	63.9	0
CCN(CC)CCOC(=O)C1(c2ccccc2)CCOCC1	0	0	0	73	0
CCOCCCNCc1ccc(OC)cc1	0	-	0	0	0
N#C/C(=C\c1c(F)cccc1Cl)S(=O)(=O)c1ccccn1	0	0	0	-	0
O=C(Cc1cccs1)NCCCc1ccccc1	0	0	0	0	-
COc1ccc(NC(=S)N(Cc2ccc(C)cc2)Cc2ccccn2)cc1	0	0	0	95	0
CCN(Cc1cc2ccccc2[nH]c1=O)C(=O)c1cccnc1	0	0	0	0	0
Cc1ccc(C(=O)c2ccccc2C(=O)OCC(=O)Nc2ccc(SC(F)F)cc2)cc1	0	0	0	66	0
Cc1ccc(S(=O)(=O)N(C)c2ccc(OCC(=O)Nc3nc4c(ccc5ccccc54)s3)cc2)cc1	0	0	0	0	0
CC1CCCN(CCSc2ccc(Cl)cc2)C1 (configuration not stated)	0	0	0	72.3	0
COc1cc(C(=O)Nc2ccc(S(=O)(=O)N(C)c3ccccc3)cc2)cc(OC)c1OC	0	0	0	0	0
O=c1[nH]cnc2c1N=C(c1cccc([N+](=O)[O-])c1)CC(c1ccccc1)N2 (configuration not stated)	0	0	0	0	0
O=C(/C=C/c1ccccc1Cl)c1ccc(O)cc1	0	0	0	-	0
CC(=O)C1=C(N2CCCCC2)CCC1=O	0	0	0	0	0
O=C(CCCn1c(=S)[nH]c2ccsc2c1=O)Nc1ccc2c(c1)OCCO2	0	0	0	0	0
CC(=O)Nc1ccc(NC(=O)C(=O)N/N=C/c2cccnc2)cc1	0	0	0	-	0
SMILES	S1P4 antag	S1P3 antagonist	S1P4 agonist	Lmaj promast	MDM2 E3 inh
Cc1noc(C)c1COc1ccc(C(=O)Nc2ccccc2)cc1	0	0	0	0	0
CCOC(=O)c1nc(NCc2cccnc2)c2ccccc2n1	0	0	0	0	0
O=C(CSc1nnnn1C1CCCCC1)Nc1ccccc1N1CCOCC1	0	0	0	60.3	0
O=C(Nc1ccc(NC(=S)NC(=O)c2ccccc2F)cc1)c1cccs1	0	0	0	96	0
CC(C)OC(=O)c1cccc(-c2ccc(C=O)o2)c1	0	0	0	88	0
Cc1cc(C)n2nc(SCc3nnc(SCCCCl)o3)nc2n1	0	-	0	0	0
Cc1nn(C2CCS(=O)(=O)C2)c(Cl)c1/C=C/C(=O)OCC(=O)c1cc(C)n(-c2ccc(F)cc2)c1C (configuration not stated)	0	0	0	98	0
CC1(C(=O)NC2CCCCCCC2)CC1(Cl)Cl (configuration not stated)	0	-	0	0	0
CCc1ccc2oc(-c3ccc(OC)cc3)cc(=Nc3cccc(C(=O)O)c3)c2c1	0	0	0	0	0
O=C(NCc1ccco1)C1CCN(C(=O)c2cc3sccc3n2Cc2ccc(F)cc2)CC1	0	0	0	79.3	-
C(=C\c1ccccc1)/CN1CCN(c2ncnc3c2oc2ccccc23)CC1	0	-	0	57.4	0
Cc1nn(C2CCS(=O)(=O)C2)c(Cl)c1/C=C/C(=O)OCC(=O)c1c[nH]c2ccccc12 (configuration not stated)	0	0	0	60	0
O=C(N/N=C/c1ccccn1)c1ccccc1	0	0	0	0	0

Screening data (PubChem)
